This is a sample that favours compounds with a hit; in the whole collection about 3.6% have one here.
pPAFAH FP inh: pPAFAH enzyme inhibitors, primary screen, biochemical, fluorescence polarization, human; actives 1.5% (n = 330,000); Platelet-activating factor acetylhydrolase (Homo sapiens), Q13093; inhibition, % at 3.39 µM; recombinant pPAFAH, FP-rhodamine probe fluorescence polarization;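 active = inhibition above the mean inhibition across the screen plus 3 SD, cut at about 25% in these data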;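 also: inhibitors block binding of the rhodamine activity-based probe so polarization drops; 0% = enzyme with DMSO and 100% = wells lacking pPAFAH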
Target sequence (Q13093 whole entry, looked up): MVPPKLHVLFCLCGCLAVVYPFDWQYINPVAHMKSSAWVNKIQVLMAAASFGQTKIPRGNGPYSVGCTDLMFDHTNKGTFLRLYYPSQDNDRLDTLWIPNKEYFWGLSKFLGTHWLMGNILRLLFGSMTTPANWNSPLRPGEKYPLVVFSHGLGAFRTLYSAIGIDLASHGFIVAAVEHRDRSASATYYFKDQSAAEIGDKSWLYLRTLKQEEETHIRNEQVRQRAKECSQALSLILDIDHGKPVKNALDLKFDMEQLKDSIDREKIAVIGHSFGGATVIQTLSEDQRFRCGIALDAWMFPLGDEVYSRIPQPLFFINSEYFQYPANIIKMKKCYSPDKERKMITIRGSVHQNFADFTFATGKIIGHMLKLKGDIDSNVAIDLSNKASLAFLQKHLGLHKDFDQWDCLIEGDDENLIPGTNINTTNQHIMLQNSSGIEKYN
PAFAH1B2 inh: PAFAH1B2 enzyme inhibitors, primary screen, biochemical, fluorescence polarization, human; Platelet-activating factor acetylhydrolase IB subunit alpha2 (Homo sapiens), P68402; recombinant PAFAH1B2, FP-rhodamine activity probe; inhibition, % at 3.39 µM; actives 1.2% (n = 340,000); AID 492953, 2010;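 active = inhibition above the mean of all tested compounds plus 3 SD, cut at about 24% in these data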;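 also: 0% = enzyme with DMSO and 100% = wells lacking PAFAH1B2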
Target sequence (P68402 whole entry, looked up): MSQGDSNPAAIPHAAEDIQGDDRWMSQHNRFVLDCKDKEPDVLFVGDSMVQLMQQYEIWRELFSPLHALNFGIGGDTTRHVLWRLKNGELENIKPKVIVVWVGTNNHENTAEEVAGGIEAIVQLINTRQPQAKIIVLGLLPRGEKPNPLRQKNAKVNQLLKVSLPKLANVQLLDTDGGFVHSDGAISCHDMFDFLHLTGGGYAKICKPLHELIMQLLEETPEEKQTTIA
PAFAH2 FP inh: PAFAH2 enzyme inhibitors, primary screen, biochemical, fluorescence polarization, human; inhibition, % at 3.39 µM; AID 492956, 2010; Platelet-activating factor acetylhydrolase 2, cytoplasmic (Homo sapiens), Q99487; recombinant PAFAH2, FP-rhodamine activity probe; actives 0.99% (n = 340,000);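 active = inhibition above the mean over all tested compounds plus 3 SD, cut at about 30% in these data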;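 also: inhibitors block probe labeling of enzyme so polarization drops; 0% = enzyme with DMSO and 100% = wells lacking PAFAH2 protein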
VIM-2 inh: VIM-2 metallo-beta-lactamase inhibitors, primary screen, biochemical, epi-absorbance readout, Pseudomonas aeruginosa enzyme. actives 0.89% (n = 290,000). inhibition, % at 5.6 µM. purified VIM-2, nitrocefin hydrolysis, epi-absorbance fluorescence;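 active = inhibition above the mean of all tested compounds plus 3 SD, cutoff set per screening run, cut at about 7.5% in these data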;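 also: red hydrolysis product quenches plate fluorescence so inhibitors raise well fluorescence; 0% = enzyme with DMSO and 100% = DMSO without enzyme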
PAFAH1B3 FP inh: PAFAH1B3 enzyme inhibitors, primary screen, biochemical, fluorescence polarization, human. Platelet-activating factor acetylhydrolase IB subunit alpha1 (Homo sapiens), Q15102. recombinant PAFAH1B3, FP-rhodamine probe. inhibition, % at 3.39 µM. actives 0.28% (n = 340,000);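 active = inhibition above the screen-wide average of all tested compounds plus 3 SD, cut at about 25% in these data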;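 also: 0% = enzyme with DMSO only and 100% = wells lacking PAFAH1B3 protein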
IMP-1 inh: IMP-1 metallo-beta-lactamase inhibitors, primary screen, biochemical, epi-absorbance readout, Pseudomonas aeruginosa enzyme; purified IMP-1, nitrocefin hydrolysis, epi-absorbance fluorescence; inhibition, % at 5.6 µM; actives 0.45% (n = 290,000);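 active = inhibition above the mean plus 3 SD of all compounds in the same screening run, cut at about 4.5% in these data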;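 also: 0% = IMP-1 with DMSO and 100% = DMSO wells lacking enzyme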
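System: purified IMP-1 / Input: IMP-1 dispensed at 0.2 nM / Medium: 50 mM HEPES pH 7.1, 50 µM ZnSO4, 0.05% Brij 35 / Timing: 15 min enzyme–compound preincubation, then 25 min nitrocefin reaction, 25 °C / Technique: plate fluorescence quenching by hydrolysis product, ex 480/em 530 nm / Repeats: singlicate testing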
PAFAH2 FP conf: PAFAH2 enzyme inhibitors, confirmation, biochemical, fluorescence polarization, human | recombinant PAFAH2, FP-rhodamine activity probe | inhibition, % at 3.39 µM | AID 493030, 2011 | actives 65% (n = 2,300) | shares compounds with PAFAH2 FP inh;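 active = mean inhibition over three repeats above a set limit taken from the earlier primary screen, cut at about 30% in these data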;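 also: inhibitor blocks binding of rhodamine activity probe so polarization falls; 0% = enzyme with DMSO and 100% = wells lacking PAFAH2 protein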
* = called active by the depositor; · = not tested or not shown.

SMILES	pPAFAH FP inh	PAFAH1B2 inh	PAFAH2 FP inh	VIM-2 inh	PAFAH1B3 FP inh	IMP-1 inh	PAFAH2 FP conf
COc1ccc(S(=O)(=O)N2CCc3ccccc32)cc1C(=O)Nc1ccc(C(N)=O)cc1	1	7	3	·	6	·	·
CC(=O)c1ccc(Nc2cc(C)nc3c(C)cccc23)cc1	1	-1	1	2	4	-2	·
N=c1c(C(=O)NCCN2CCOCC2)cc2c(=O)n3ccccc3nc2n1CCCN1CCOCC1	3	1	-1	6	1	-1	·
COc1ccc(/C=C/C(=O)OCC(=O)Nc2ccc(S(N)(=O)=O)cc2)cc1OC	0	5	2	0	-1	-1	·
Cc1ccc2nc3c(cc(C(=O)NCCc4ccccc4)c(=N)n3CCN3CCOCC3)c(=O)n2c1	0	6	20	0	6	-4	·
N#Cc1ccccc1Sc1ccccc1C(=O)OCC(=O)NC12CC3CC(CC(C3)C1)C2	3	3	50*	-2	2	-3	47*
Cc1ccc(N2CC(C(=O)Nc3c4c(nn3C(C)(C)C)CS(=O)(=O)C4)CC2=O)cc1C (configuration not stated)	5	-3	158*	-4	-3	-1	0
O=S(=O)(Nc1cc(S(=O)(=O)N2CCOCC2)ccc1O)c1ccc2c(c1)OCCCO2	2	1	6	·	8	·	·
CCN(c1ccc(C(=O)CSc2nnc(C3CC3)n2C2CC2)cc1)S(C)(=O)=O	0	-3	-1	·	4	·	·
COc1ccccc1NC(=O)CC1Nc2ccccc2NC1=O (configuration not stated)	9	5	86*	-3	9	-7	-1
N#C/C(=C\c1c(Cl)cccc1Cl)c1nc2ccccc2o1	1	-2	33*	-3	0	-2	33*
CC(OC(=O)CNC(=O)c1ccc(Cl)cc1)C(=O)NC1CCCCC1C (configuration not stated)	-9	0	-6	·	5	·	·
COc1ccc(C(=O)OCC(=O)NC(C)CCc2ccccc2)cc1 (configuration not stated)	8	7	75*	1	7	-2	68*
Cc1ccc2nc(-c3cccs3)oc(=O)c2c1	2	-1	54*	-2	11	-3	54*
N#CCC(=O)N/N=C\c1ccccc1OC/C=C/c1ccccc1	-6	-4	-5	-3	1	-1	·
O=C(N/C(=C\c1ccccc1)C(=O)N1CCCCC1)c1ccco1	1	3	-5	-1	0	0	·
O=C(COC(=O)c1ccccc1C(=O)c1ccccc1)Nc1cccc([N+](=O)[O-])c1	19	7	89*	-1	-5	-1	82*
Cc1cc(C(=O)OCC(=O)Nc2ccccc2F)c(C)o1	4	0	39*	-1	9	-1	32*
COc1ccc([N+](=O)[O-])cc1NC(=O)COC(=O)C1CC1	0	3	49*	-3	9	-4	-1
O=C(COC(=O)/C=C/c1cccc(F)c1)Nc1ccccc1	10	3	76*	-2	12	-2	82*
COc1ccc(/C=C/C(=O)OCC(=O)Nc2ccc(Cl)c(S(=O)(=O)N(C)C)c2)cc1OC	15	-5	84*	-1	-3	-3	75*
Cc1c(Cl)cccc1NC(=O)CCN1CCN(C)CC1	7	-2	6	-1	10	-3	·
CCCC(=O)Nc1ccc(C(=O)n2ccc(C)n2)cc1	3	4	49*	-3	-2	-3	41*
CSc1ccc(CN2CCN(Cc3ccccc3)C(CCO)C2)cc1 (configuration not stated)	8	-2	-2	-2	-2	-3	·
O=C(O)c1ccccc1NS(=O)(=O)c1cccc(C(F)(F)F)c1	2	11	11	1	7	-4	·
SMILES	pPAFAH FP inh	PAFAH1B2 inh	PAFAH2 FP inh	VIM-2 inh	PAFAH1B3 FP inh	IMP-1 inh	PAFAH2 FP conf
CC(C)(C)c1ccc(-c2n[nH]c(=S)n2CC2CCCO2)cc1 (configuration not stated)	7	6	7	0	-1	-3	·
Oc1ccc(/C=N/n2c(-c3ccco3)csc2=Nc2cccnc2)c(O)c1	19	9	10	-3	10	-2	·
Nc1ccc(C(=O)Oc2ccc([N+](=O)[O-])cc2)cc1	2	5	32*	-1	-4	-1	29
C=CCn1c(O)c(N=NC(=O)c2ccccc2NS(=O)(=O)c2cccs2)c2ccccc21	2	9	37*	-3	5	-10	27
c1ccc2c(c1)ccc1[nH]c3c(c12)CCCC3	·	5	-2	·	8	·	·
O=C(COC(=O)c1ccccc1C(=O)c1ccc(Cl)cc1)NCc1ccccc1	4	4	34*	-2	6	-2	26
O=C(COC(=O)CC1CC2CCC1C2)Nc1ccccc1[N+](=O)[O-] (configuration not stated)	18	10	66*	·	14	·	59*
O=C(O)CCc1[nH]c2ccccc2c1Sc1ccccc1	10	10	31*	-4	4	-1	25
COc1ccc(OC)c(NC(=O)c2cc(-c3cc(C)cc(C)c3O)n[nH]2)c1	8	5	0	-4	1	-1	·
O=Cc1c(NCc2ccc(F)cc2)c2ccccc2[nH]c1=O	6	11	-3	0	1	-5	·
COc1cc(/C=C/C(=O)OCC(=O)N(C)Cc2ccccc2)ccc1O	5	3	33*	·	1	·	19
CCCCn1c(N)c(N(CCOC)C(=O)c2cccc(N3C(=O)c4ccccc4C3=O)c2)c(=O)[nH]c1=O	6	-3	45*	·	3	·	-2
COc1cc(/C=C/C(=O)OCC(=O)NCc2ccc(F)cc2)ccc1O	9	4	69*	·	5	·	56*
COc1cc(/C=C/C(=O)OCC(=O)N(C)Cc2ccccc2)cc(OC)c1OC	2	3	9	·	5	·	·
O=C(COC(=O)c1ccccc1C(=O)c1ccccc1)NCc1ccc(F)cc1	3	1	43*	-2	5	-2	36*

Source: PubChem
